Common to all, as to assay type: functional
Test [1] relates to Candida albicans. Briefly: Antimicrobial activity against Candida albicans C126 isolate at 100 ug/ml after 24 hrs. Put shortly:
(§1)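 Growth-inhibition microplate test. Strains are grown on Sabouraud-chloramphenicol agar for 48 h at 30 °C, and inoculum is added to RPMI-1640 containing compound at a final 100–6.25, with DMSO ≤2%. Each strain has a growth control (same DMSO, no compound) and a sterility control.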

For test [2], the system named is Candida albicans. As to the kind of experiment: Antimicrobial activity against Candida albicans C126 isolate at 50 ug/ml after 24 hrs. The gist of the method:
as §1

Test [3] relates to Candida albicans. Briefly: Antimicrobial activity against Candida albicans C126 isolate at 12.5 ug/ml after 24 hrs. Put shortly:
as §1

Test [4] has as its system Candida albicans. As to the kind of experiment: Antimicrobial activity against Candida albicans C126 isolate at 6.25 ug/ml after 24 hrs. Put shortly: as §1
In test [5] the test system is Candida albicans. As to the kind of experiment: Antimicrobial activity against Candida albicans C127 isolate at 100 ug/ml after 24 hrs. As to conditions: C127, 24 h. The gist of the method:
as §1

For test [6], the system named is Candida albicans. As to the kind of experiment: Antimicrobial activity against Candida albicans C127 isolate at 50 ug/ml after 24 hrs. The conditions noted are these: C127, 24 h. Put shortly:
as §1

In test [7] the test system is Candida albicans. Briefly: Antimicrobial activity against Candida albicans C127 isolate at 6.25 ug/ml after 24 hrs. As to conditions: C127, 24 h. The gist of the method:
as §1

In test [8] the test system is Candida albicans. As to the kind of experiment: Antimicrobial activity against Candida albicans C128 isolate at 50 ug/ml after 24 hrs. The gist of the method: as §1
Test [9] concerns Candida albicans. As to the kind of experiment: Antimicrobial activity against Candida albicans C128 isolate at 25 ug/ml after 24 hrs. Put shortly:
as §1

The test system of test [10] is Candida albicans. As to the kind of experiment: Antimicrobial activity against Candida albicans C128 isolate at 12.5 ug/ml after 24 hrs. The gist of the method:
as §1

Test [11] concerns Candida albicans. As to the kind of experiment: Antimicrobial activity against Candida albicans C128 isolate at 6.25 ug/ml after 24 hrs. The gist of the method: as §1
In test [12] the test system is Candida albicans. As to the kind of experiment: Antimicrobial activity against Candida albicans C129 isolate at 100 ug/ml after 24 hrs. The gist of the method: as §1
The subject of test [13] is Candida albicans. As to the kind of experiment: Antimicrobial activity against Candida albicans C129 isolate at 25 ug/ml after 24 hrs. The gist of the method: as §1
Test [14] has as its system Candida albicans. As to the kind of experiment: Antimicrobial activity against Candida albicans C129 isolate at 12.5 ug/ml after 24 hrs. Put shortly:
as §1

Test [15] concerns Candida albicans. Briefly: Antimicrobial activity against Candida albicans C129 isolate at 6.25 ug/ml after 24 hrs. Put shortly:
as §1

Test [16] has as its system Candida albicans. As to the kind of experiment: Antimicrobial activity against Candida albicans C130 isolate at 50 ug/ml after 24 hrs. The gist of the method:
as §1

The test system of test [17] is Candida albicans. As to the kind of experiment: Antimicrobial activity against Candida albicans C130 isolate at 12.5 ug/ml after 24 hrs. The gist of the method:
as §1

In test [18] the test system is Nakaseomyces glabratus. As to the kind of experiment: Antimicrobial activity against Candida glabrata C115 isolate at 100 ug/ml after 24 hrs. Put shortly: as §1
Test [19] concerns Nakaseomyces glabratus. As to the kind of experiment: Antimicrobial activity against Candida glabrata C115 isolate at 12.5 ug/ml after 24 hrs. Put shortly: as §1
Test [20] has as its system Nakaseomyces glabratus. As to the kind of experiment: Antimicrobial activity against Candida glabrata C115 isolate at 6.25 ug/ml after 24 hrs. Put shortly: (§2)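 Percent growth inhibition in 96-well microplates. Compound stocks in DMSO (≤2%) were diluted in RPMI-1640 to final 100–6.25 µg/mL, and 100 µL inoculum was added (final 200 µL). Controls were a growth well (inoculum with matching DMSO, no compound) and a sterility well (no inoculum). Inhibition was calculated against growth and sterility wells.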

In test [21] the test system is Candida tropicalis. As to the kind of experiment: Antimicrobial activity against Candida tropicalis C131 isolate at 12.5 ug/ml after 24 hrs. Put shortly:
as §2

The test system of test [22] is Candida tropicalis. Briefly: Antimicrobial activity against Candida tropicalis C131 isolate at 6.25 ug/ml after 24 hrs. The gist of the method: as §2
Test [23] deals with Candida parapsilosis. As to the kind of experiment: Antimicrobial activity against Candida parapsilosis C124 isolate at 25 ug/ml after 24 hrs. The conditions noted are these: Lodderomyces parapsilosis. The gist of the method:
as §2

In test [24] the test system is Pichia kudriavzevii. Briefly: Antimicrobial activity against Candida krusei C117 isolate at 100 ug/ml after 24 hrs. Put shortly: as §2

For orientation: inhibition means the relative decrease from the control value, in per cent. As to `c1ccc2nc(-c3ccncc3)ccc2c1`, the inhibition at 100 µg/mL in test [1] turned out to be 69%; in test [5] it was 80%; in test [12] it was 85%; in test [18], 75%; in test [24], 66%. Also, the inhibition at 50 µg/mL came out at 32% in test [2], 65% in test [6], 15% in [8] and 84% in test [16]. The inhibition at 12.5 µg/mL in [3] was determined as 0%; in test [10], 0%; in test [14] it was 3%; in test [17], 2%; in test [19], 1%; in [21] it was 54%. Besides, the inhibition at 6.25 µg/mL in test [4] worked out at 0%; in test [7], 0%; in [11] it was 0%; in test [15], 0%; in test [20] it was 0%; in [22] it was 22%. Further, the inhibition at 25 µg/mL in test [9] turned out to be 0%; in test [13], 50%; in test [23], 0%.
As for `Cc1cc(-c2ccncc2)nc2ccccc12`, the inhibition at 100 µg/mL in test [1] worked out at 69%; in test [5], 80%; in [12], 85%; in test [18], 75%; in [24] it was 66%. The inhibition at 50 µg/mL in test [2] came out at 32%; in test [6], 65%; in test [8], 15%; in test [16], 84%. Besides, the inhibition at 12.5 µg/mL in test [3] turned out to be 0%; in test [10], 0%; in [14], 3%; in test [17] it was 2%; in test [19], 1%; in [21], 54%. Further, the inhibition at 6.25 µg/mL was found to be 0% in test [4]; 0% in test [7]; 0% in test [11]; 0% in [15]; 0% in test [20]; 22% in [22]. The inhibition at 25 µg/mL in test [9] is 0%; in [13], 50%; in [23] it was 0%.

(Values after ChEMBL document CHEMBL1140069, “In vitro antifungal activity of polyfunctionalized 2-(hetero)arylquinolines prepared through imino Diels-Alder reactions” (2008).)
